≈ marks a conversion by molar mass, not a printed value. Calls of active or inactive are those of the source. The rule behind the calls is not given here.
Columns and labels:
[1] = Cytotoxicity against human MT4 cells after 96 hrs by MTT assay; assay type: cell-based
[2] = test system: Human immunodeficiency virus 1; assay: Antiviral activity against HIV1 infected in human MT4 cells assessed as virus-induced cytopathogenicity after 4 days by MTT assay; assay type: functional, organism-based; conditions: Human immunodeficiency virus 1, MT4, 96 h
[3] = test system: Escherichia coli; assay: Antibacterial activity against Escherichia coli ATCC 10538 at 400 ug/disc after 18 hrs by disc diffusion method; assay type: functional, organism-based
In short: (§1)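 Disc diffusion per CLSI on Mueller–Hinton II agar; 9 mm paper discs loaded from methanol or DMSO solutions to 400 µg per disc, dried; growth inhibition zone diameter read after 18 h at 35 °C.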

[4] = test system: Bordetella bronchiseptica; assay: Antibacterial activity against Bordetella bronchiseptica ATCC 4617 at 400 ug/disc after 18 hrs by disc diffusion method; assay type: functional, organism-based; in short: as §1
[5] = test system: Bacillus subtilis; assay: Antibacterial activity against Bacillus subtilis ATCC 6633 at 400 ug/disc after 18 hrs by disc diffusion method; assay type: functional; conditions: ATCC 6633, 18 h, read-out: DIZ; in short: as §1
[6] = test system: Enterococcus hirae; assay: Antibacterial activity against Enterococcus hirae ATCC 10541 at 400 ug/disc after 18 hrs by disc diffusion method; assay type: functional; in short: as §1
[7] = test system: Candida parapsilosis; assay: Antifungal activity against Candida parapsilosis ATCC 22019 at 400 ug/disc after 18 hrs by disc diffusion method; assay type: functional, organism-based
In short: (§2)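 Yeasts tested by disc diffusion (CLSI) on RPMI agar with 2% glucose; 9 mm paper discs bearing 400 µg compound from methanol or DMSO solution; inhibition zone diameter read after 18 h at 35 °C.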

[8] = test system: Staphylococcus aureus; assay: Antibacterial activity against Staphylococcus aureus ATCC 29213 at 400 ug/disc after 18 hrs by disc diffusion method; assay type: functional; in short: as §1
[9] = test system: Micrococcus luteus; assay: Antibacterial activity against Micrococcus luteus ATCC 10240 at 400 ug/disc after 18 hrs by disc diffusion method; assay type: functional; conditions: ATCC 10240, 18 h, read-out: DIZ; in short: as §1
[10] = test system: Pseudomonas aeruginosa; assay: Antibacterial activity against Pseudomonas aeruginosa ATCC 27853 at 400 ug/disc after 18 hrs by disc diffusion method; assay type: functional, organism-based; in short: as §1
[11] = test system: Pseudomonas aeruginosa; assay: Antibacterial activity against Pseudomonas aeruginosa NCTC 6749 at 400 ug/disc after 18 hrs by disc diffusion method; assay type: functional, organism-based; in short: as §1
[12] = test system: Pseudomonas aeruginosa; assay: Antibacterial activity against Pseudomonas aeruginosa ATCC 15442 at 400 ug/disc after 18 hrs by disc diffusion method; assay type: functional, organism-based; in short: as §1
[13] = test system: Proteus vulgaris; assay: Antibacterial activity against Proteus vulgaris NCTC 4635 at 400 ug/disc after 18 hrs by disc diffusion method; assay type: functional, organism-based; in short: as §1
[14] = test system: Candida albicans; assay: Antifungal activity against Candida albicans ATCC 90028 at 400 ug/disc after 18 hrs by disc diffusion method; assay type: functional, organism-based; in short: as §2
[15] = test system: Staphylococcus epidermidis; assay: Antibacterial activity against Staphylococcus epidermidis ATCC 12228 at 400 ug/disc after 18 hrs by disc diffusion method; assay type: functional; in short: as §1
[16] = test system: Bacillus cereus; assay: Antibacterial activity against Bacillus cereus ATCC 11778 at 400 ug/disc after 18 hrs by disc diffusion method; assay type: functional; in short: as §1
[17] = test system: Staphylococcus aureus; assay: Antibacterial activity against Staphylococcus aureus ATCC 6538 at 400 ug/disc after 18 hrs by disc diffusion method; assay type: functional; in short: as §1
[18] = test system: Escherichia coli; assay: Antibacterial activity against Escherichia coli NCTC 8196 at 400 ug/disc after 18 hrs by disc diffusion method; assay type: functional, organism-based; in short: as §1
[19] = test system: Staphylococcus aureus; assay: Antibacterial activity against Staphylococcus aureus ATCC 25923 at 400 ug/disc after 18 hrs by disc diffusion method; assay type: functional; in short: as §1
[20] = test system: Staphylococcus aureus; assay: Antibacterial activity against Staphylococcus aureus NCTC 4163 at 400 ug/disc after 18 hrs by disc diffusion method; assay type: functional; in short: as §1
[21] = test system: Escherichia coli; assay: Antibacterial activity against Escherichia coli ATCC 25922 at 400 ug/disc after 18 hrs by disc diffusion method; assay type: functional, organism-based; in short: as §1
[22] = test system: Candida albicans; assay: Antifungal activity against Candida albicans ATCC 10231 at 400 ug/disc after 18 hrs by disc diffusion method; assay type: functional, organism-based; in short: as §2
[23] = test system: Micrococcus luteus; assay: Antibacterial activity against Micrococcus luteus ATCC 9341 at 400 ug/disc after 18 hrs by disc diffusion method; assay type: functional; in short: as §1
[24] = test system: Staphylococcus epidermidis; assay: Antibacterial activity against methicillin-resistant Staphylococcus epidermidis clinical isolate 311/08 after 18 hrs by twofold serial agar dilution technique; assay type: functional; conditions: clinical isolate 311/08, 18 h
In short: (§3)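 Clinical isolates came from patients in Warsaw Medical University Hospitals and were classed as methicillin-susceptible or -resistant. MIC was determined by twofold serial agar dilution on Mueller–Hinton II agar (CLSI), 3.125–400 µg/mL in agar, with compounds in methanol or DMSO. Inoculum was 10^4 CFU/mL and plates were read after 18 h at 35 °C.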

[25] = test system: Staphylococcus epidermidis; assay: Antibacterial activity against methicillin-resistant Staphylococcus epidermidis clinical isolate 316/08 after 18 hrs by twofold serial agar dilution technique; assay type: functional; conditions: clinical isolate 316/08, 18 h; in short: as §3
[26] = test system: Staphylococcus epidermidis; assay: Antibacterial activity against methicillin-resistant Staphylococcus epidermidis clinical isolate 342/09 after 18 hrs by twofold serial agar dilution technique; assay type: functional; conditions: clinical isolate 342/09, 18 h; in short: as §3
[27] = test system: Staphylococcus epidermidis; assay: Antibacterial activity against methicillin-resistant Staphylococcus epidermidis clinical isolate 317/08 after 18 hrs by twofold serial agar dilution technique; assay type: functional; conditions: clinical isolate 317/08, 18 h; in short: as §3
[28] = test system: Staphylococcus epidermidis; assay: Antibacterial activity against methicillin-resistant Staphylococcus epidermidis clinical isolate 377/09 after 18 hrs by twofold serial agar dilution technique; assay type: functional; conditions: clinical isolate 377/09, 18 h; in short: as §3
[29] = test system: Staphylococcus epidermidis; assay: Antibacterial activity against methicillin-resistant Staphylococcus epidermidis clinical isolate 340/09 after 18 hrs by twofold serial agar dilution technique; assay type: functional; conditions: clinical isolate 340/09, 18 h; in short: as §3
[30] = test system: Staphylococcus epidermidis; assay: Antibacterial activity against methicillin-resistant Staphylococcus epidermidis clinical isolate 341/09 after 18 hrs by twofold serial agar dilution technique; assay type: functional; conditions: clinical isolate 341/09, 18 h; in short: as §3
[31] = test system: Staphylococcus epidermidis; assay: Antibacterial activity against methicillin-resistant Staphylococcus epidermidis clinical isolate 343/09 after 18 hrs by twofold serial agar dilution technique; assay type: functional; conditions: clinical isolate 343/09, 18 h; in short: as §3
[32] = test system: Staphylococcus epidermidis; assay: Antibacterial activity against methicillin-resistant Staphylococcus epidermidis clinical isolate 318/08 after 18 hrs by twofold serial agar dilution technique; assay type: functional; conditions: clinical isolate 318/08, 18 h; in short: as §3
[33] = test system: Staphylococcus epidermidis; assay: Antibacterial activity against methicillin-resistant Staphylococcus epidermidis clinical isolate 315/08 after 18 hrs by twofold serial agar dilution technique; assay type: functional; conditions: clinical isolate 315/08, 18 h; in short: as §3
[34] = test system: Bacillus cereus; assay: Antibacterial activity against Bacillus cereus ATCC 11778 after 18 hrs by twofold serial agar dilution technique; assay type: functional; conditions: ATCC 11778, 18 h
[35] = test system: Staphylococcus aureus; assay: Antibacterial activity against Staphylococcus aureus ATCC 6538 after 18 hrs by twofold serial agar dilution technique; assay type: functional; conditions: ATCC 6538, 18 h
In short: (§4)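 Twofold serial agar dilution on Mueller–Hinton II agar, following CLSI guidelines. Compounds were dissolved in methanol or DMSO and tested at final agar concentrations of 3.125–400 µg/mL. Final inoculum was 10^4 CFU/mL.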

[36] = test system: Staphylococcus aureus; assay: Antibacterial activity against Staphylococcus aureus NCTC 4163 after 18 hrs by twofold serial agar dilution technique; assay type: functional; conditions: NCTC 4163, 18 h; in short: as §4
[37] = test system: Staphylococcus aureus; assay: Antibacterial activity against Staphylococcus aureus ATCC 29213 after 18 hrs by twofold serial agar dilution technique; assay type: functional; conditions: ATCC 29213, 18 h; in short: as §4
[38] = test system: Micrococcus luteus; assay: Antibacterial activity against Micrococcus luteus ATCC 9341 after 18 hrs by twofold serial agar dilution technique; assay type: functional; conditions: ATCC 9341, 18 h
[39] = test system: Bacillus subtilis; assay: Antibacterial activity against Bacillus subtilis ATCC 6633 after 18 hrs by twofold serial agar dilution technique; assay type: functional; conditions: ATCC 6633, 18 h
[40] = test system: Staphylococcus aureus; assay: Antibacterial activity against Staphylococcus aureus ATCC 25923 after 18 hrs by twofold serial agar dilution technique; assay type: functional; conditions: ATCC 25923, 18 h; in short: as §4
[41] = test system: Micrococcus luteus; assay: Antibacterial activity against Micrococcus luteus ATCC 10240 after 18 hrs by twofold serial agar dilution technique; assay type: functional; conditions: ATCC 10240, 18 h
[42] = test system: Staphylococcus epidermidis; assay: Antibacterial activity against Staphylococcus epidermidis ATCC 12228 after 18 hrs by twofold serial agar dilution technique; assay type: functional; conditions: ATCC 12228, 18 h; in short: as §4
[43] = test system: Enterococcus hirae; assay: Antibacterial activity against Enterococcus hirae ATCC 10541 after 18 hrs by twofold serial agar dilution technique; assay type: functional; conditions: ATCC 10541, 18 h

For `S=C(Nc1ccc(Cl)c(Cl)c1)Nc1nc[nH]n1`, the CC50 at 96 h [1] was 47 µM and the EC50 [2] was over 47 µM.

For `Cc1ccc(NC(=S)Nc2nc[nH]n2)cc1`, the “diameter of the inhibition zone (DIZ)” value [3] was “inactive”, the “diameter of the inhibition zone (DIZ)” value [4] was “inactive” and the zone of inhibition at 400 µg/disc [5] was 13 mm. The “diameter of the inhibition zone (DIZ)” value [6] was “inactive”, the “diameter of the inhibition zone (DIZ)” value [7] was “inactive” and the “diameter of the inhibition zone (DIZ)” value [8] was “inactive”. For the same compound, the zone of inhibition at 400 µg/disc [9] was 12 mm, the “diameter of the inhibition zone (DIZ)” value [10] was “inactive” and the “diameter of the inhibition zone (DIZ)” value [11] was “inactive”. The “diameter of the inhibition zone (DIZ)” value [12] was “inactive”, the CC50 at 96 h [1] was 59 µM and the “diameter of the inhibition zone (DIZ)” value [13] was “inactive”. The “diameter of the inhibition zone (DIZ)” value [14] was “inactive”, the EC50 [2] was over 50 µM and the “diameter of the inhibition zone (DIZ)” value [15] was “inactive”. For the same compound, the “diameter of the inhibition zone (DIZ)” value [16] was “inactive”, the “diameter of the inhibition zone (DIZ)” value [17] was “inactive” and the “diameter of the inhibition zone (DIZ)” value [18] was “inactive”. The “diameter of the inhibition zone (DIZ)” value [19] was “inactive”, the “diameter of the inhibition zone (DIZ)” value [20] was “inactive” and the “diameter of the inhibition zone (DIZ)” value [21] was “inactive”. For the same compound, the “diameter of the inhibition zone (DIZ)” value [22] was “inactive” and the “diameter of the inhibition zone (DIZ)” value [23] was “inactive”.

For `COc1ccc(NC(=S)Nc2nc[nH]n2)cc1`, the CC50 at 96 h [1] was over 100 µM and the EC50 [2] was over 100 µM.

In the case of `Nc1ncnn1/C(S)=N/C1CCCCC1`, the MIC [24] is reported as 25 µg/mL (≈ 111 µM), the MIC [25] is reported as 25 µg/mL (≈ 111 µM) and the MIC [26] is reported as 25 µg/mL (≈ 111 µM). For the same compound, the MIC [27] was 25 µg/mL (≈ 111 µM), the MIC [28] was 25 µg/mL (≈ 111 µM) and the MIC [29] was 12.5 µg/mL (≈ 55.5 µM). For the same compound, the CC50 at 96 h [1] was over 100 µM, the MIC [30] was 25 µg/mL (≈ 111 µM) and the MIC [31] was 12.5 µg/mL (≈ 55.5 µM). It also gave an EC50 [2] of over 100 µM, an MIC [32] of 12.5 µg/mL (≈ 55.5 µM) and an MIC [33] of 12.5 µg/mL (≈ 55.5 µM).

For `O=C(O)c1cn(C2CC2)c2cc(N3CCNCC3)c(F)cc2c1=O` [CIPROFLOXACIN], the MIC [34] was 0.5 µg/mL (≈ 1.51 µM), the MIC [35] was 0.5 µg/mL (≈ 1.51 µM) and the MIC [36] was 0.5 µg/mL (≈ 1.51 µM). For the same compound, the MIC [37] was 0.5 µg/mL (≈ 1.51 µM), the MIC [38] was 2 µg/mL (≈ 6.04 µM) and the MIC [39] was under 0.125 µg/mL. For the same compound, the MIC [40] was 0.5 µg/mL (≈ 1.51 µM), the MIC [41] was 1 µg/mL (≈ 3.02 µM) and the MIC [42] was 0.5 µg/mL (≈ 1.51 µM). The MIC [43] was 4 µg/mL (≈ 12.1 µM).

— ChEMBL document CHEMBL2062460, “Disubstituted thiourea derivatives and their activity on CNS: synthesis and biological evaluation” (Eur J Med Chem, 2012)
